Laboratory results published in ChEMBL document CHEMBL1275375, “Properties and synthesis of 2-{2-fluoro (or bromo)-4-[(2-oxocyclopentyl)methyl]phenyl}propanoic acid: nonsteroidal anti-inflammatory drugs with low membrane permeabilizing and gastric lesion-producing activities” (J Med Chem, 2010).
Active and inactive are the calls of the source. No cut-off for these calls is given here.

How the values were obtained:
[1] = molecular target: Prostaglandin G/H synthase 1 (Homo sapiens, UniProt P23219); experiment: Inhibition of COX1 in human whole blood assessed as TXB2 biosynthesis after 24 hrs by EIA; format: tissue-based
In short: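 IC50 taken from a four-parameter logistic fit of dose-response curves. Ratio is COX-1 IC50 / COX-2 IC50. Mean ± SEM, n = 3.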

[2] = organism: Homo sapiens; experiment: Selectivity ratio of IC50 for human COX1-derived TXB2 biosynthesis to IC50 for human COX2-derived PGE2 biosynthesis
In short: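 Human whole blood assay of COX-1- and COX-2-derived PG biosynthesis. IC50 taken from a four-parameter logistic fit of dose-response curves. Ratio is COX-1 IC50 / COX-2 IC50. Mean ± SEM, n = 3.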

[3] = molecular target: T1, Prostaglandin G/H synthase 2 (Homo sapiens, UniProt P35354); experiment: Inhibition of COX2 in human whole blood assessed as PGE2 biosynthesis after 24 hrs by EIA; format: tissue-based
T1 sequence (P35354 whole entry): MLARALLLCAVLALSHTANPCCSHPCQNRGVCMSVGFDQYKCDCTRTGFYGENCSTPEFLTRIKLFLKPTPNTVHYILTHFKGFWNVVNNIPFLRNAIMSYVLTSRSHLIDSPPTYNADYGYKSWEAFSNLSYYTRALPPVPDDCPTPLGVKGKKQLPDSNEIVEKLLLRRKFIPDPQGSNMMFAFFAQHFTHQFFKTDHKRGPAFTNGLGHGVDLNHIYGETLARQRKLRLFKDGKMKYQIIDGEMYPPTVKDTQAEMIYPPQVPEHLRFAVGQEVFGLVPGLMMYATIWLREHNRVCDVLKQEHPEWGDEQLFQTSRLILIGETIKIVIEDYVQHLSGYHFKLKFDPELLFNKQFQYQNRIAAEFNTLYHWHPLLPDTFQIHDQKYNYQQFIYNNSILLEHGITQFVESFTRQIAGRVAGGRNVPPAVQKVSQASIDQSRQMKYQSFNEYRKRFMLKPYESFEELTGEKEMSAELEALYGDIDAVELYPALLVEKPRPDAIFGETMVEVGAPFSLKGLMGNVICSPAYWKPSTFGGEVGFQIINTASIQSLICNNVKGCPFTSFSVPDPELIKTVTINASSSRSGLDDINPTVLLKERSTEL

[4] = tested on: Rattus norvegicus; experiment: Antiinflammatory activity in rat assessed as inhibition of carrageenan-induced paw edema at 13 mg/kg, po administered 1 hr before carrageenan challenge measured after 3 to 6 hrs; format: functional, organism-based; set-up: dose 13 mg/kg
In short: (§1)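 Oral dosing of rats 1 h before intradermal injection of 1% carrageenan into the left hindpaw. Paw edema measured 3 h and 6 h after carrageenan. Mean ± SEM, n = 3-4, compared with vehicle.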

[5] = tested on: Rattus norvegicus; experiment: Toxicity in Wistar rat assessed as gastric lesion at 52 to 65 mg/kg, po; format: organism-based, Stomach; set-up: dose 52-65 mg/kg, route oral; details: in vivo
In short: (§2)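 Rats dosed orally (low or high dose); stomachs removed 8 h after dosing and scored for hemorrhagic damage to give a lesion index. Mean ± SEM, n = 3.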

[6] = Membrane permeabilization activity in calcein-loaded liposome assessed as calcein release at […] by fluorescence assay; format: physicochemical; details: artificial membrane
In short: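 Calcein-loaded liposomes exposed to compound; release of self-quenched calcein into the medium read as a rise in fluorescence. Triton X-100 (10 μM) defined 100% permeabilization. Mean ± SEM, n = 3.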

[7] = tested on: Rattus norvegicus; experiment: Antiinflammatory activity against Wistar rat assessed as decrease in gastric level of PGE2 at 52 to 65 mg/kg, po; format: functional, organism-based; details: Stomach
In short: (§3)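 Rats dosed orally (low or high dose); stomachs removed 8 h later and gastric PGE₂ level measured by EIA. Mean ± SEM, n = 3, compared with vehicle.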

[8] = tested on: Rattus norvegicus; experiment: Antiinflammatory activity in rat assessed as inhibition of carrageenan-induced paw edema at 11 mg/kg, po administered 1 hr before carrageenan challenge measured after 3 to 6 hrs; format: functional, organism-based; set-up: dose 11 mg/kg; in short: as §1
[9] = tested on: Rattus norvegicus; experiment: Antiinflammatory activity against Wistar rat assessed as decrease in gastric level of PGE2 at 43 to 53 mg/kg, po; format: functional, organism-based; details: Stomach; in short: as §3
[10] = tested on: Rattus norvegicus; experiment: Toxicity in Wistar rat assessed as gastric lesion at 43 to 53 mg/kg, po; format: organism-based, Stomach; set-up: dose 43-53 mg/kg, route oral; details: in vivo; in short: as §2
[11] = tested on: Rattus norvegicus; experiment: Antiinflammatory activity against Wistar rat assessed as decrease in gastric level of PGE2 at 40 to 50 mg/kg, po; format: functional, organism-based; details: Stomach; in short: as §3
[12] = tested on: Rattus norvegicus; experiment: Toxicity in Wistar rat assessed as gastric lesion at 40 to 50 mg/kg, po; format: organism-based, Stomach; set-up: dose 40-50 mg/kg, route oral; details: in vivo; in short: as §2
[13] = tested on: Rattus norvegicus; experiment: Antiinflammatory activity in rat assessed as inhibition of carrageenan-induced paw edema at 10 mg/kg, po administered 1 hr before carrageenan challenge measured after 3 to 6 hrs; format: functional, organism-based; set-up: dose 10 mg/kg; in short: as §1

Chain of Prostaglandin G/H synthase 1 (P23219 whole entry): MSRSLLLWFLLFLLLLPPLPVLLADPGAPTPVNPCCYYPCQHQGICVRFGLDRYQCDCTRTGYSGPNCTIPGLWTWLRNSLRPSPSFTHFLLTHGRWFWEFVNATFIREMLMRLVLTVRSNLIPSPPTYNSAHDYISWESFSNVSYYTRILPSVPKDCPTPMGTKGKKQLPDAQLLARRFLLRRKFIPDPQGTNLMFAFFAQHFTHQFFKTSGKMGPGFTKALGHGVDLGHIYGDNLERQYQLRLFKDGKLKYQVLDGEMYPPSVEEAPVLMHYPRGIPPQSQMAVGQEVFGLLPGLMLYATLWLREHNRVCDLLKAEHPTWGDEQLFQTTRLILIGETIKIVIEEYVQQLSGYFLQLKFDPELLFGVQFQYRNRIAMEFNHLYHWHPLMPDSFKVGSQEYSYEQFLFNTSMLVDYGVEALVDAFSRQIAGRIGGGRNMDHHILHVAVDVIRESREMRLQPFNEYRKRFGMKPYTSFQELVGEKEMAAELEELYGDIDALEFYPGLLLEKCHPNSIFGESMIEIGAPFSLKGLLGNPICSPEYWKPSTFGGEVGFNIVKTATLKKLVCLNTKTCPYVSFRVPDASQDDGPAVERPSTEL

Structure (SMILES) | IC50 [1] | Ratio IC50 [2] | IC50 [3] | Activity [4] | Activity [5] | Activity [6] | Activity [7] | Activity [8] | Activity [9] | Activity [10] | Activity [11] | Activity [12] | Activity [13]
CC(C(=O)O)c1ccc(C[C@@H]2CCC[C@@H]2O)cc1F (relative stereo) | 7.7 µM | 0.2 | 48 µM |  |  |  |  |  |  |  |  |  | 
CC(C(=O)O)c1ccc(C[C@@H]2CCC[C@@H]2O)cc1Br (relative stereo) | 7.2 µM | 0.2 | 34 µM |  |  |  |  |  |  |  |  |  | 
CC(C(=O)O)c1ccc(C[C@H]2CCC[C@@H]2O)cc1F (relative stereo) | 0.6 µM | 0.4 | 3.1 µM |  |  |  |  |  |  |  |  |  | 
CC(C(=O)O)c1ccc(C[C@H]2CCC[C@@H]2O)cc1Br (relative stereo) | 2.2 µM | 0.3 | 8.5 µM |  |  |  |  |  |  |  |  |  | 
CC(C(=O)[O-])c1ccc(CC2CCCC2=O)cc1Br.[Na+] (stereo not drawn) [BROMOLOXOPROFEN] | 30.3 µM | 0.5 | 65.3 µM | Active | Toxic | Not Active | Active |  |  |  |  |  | 
CC(C(=O)[O-])c1ccc(CC2CCCC2=O)cc1F.[Na+] (stereo not drawn) [FLUORO LOXOPROFEN] | 24.2 µM | 2.5 | 14.3 µM |  |  | Not Active |  | Active | Active | Toxic |  |  | 
CC(C(=O)[O-])c1ccc(CC2CCCC2=O)cc1.[Na+] (stereo not drawn) [LOXOPROFEN SODIUM] | 23.5 µM | 2.5 | 10.1 µM |  |  | Active |  |  |  |  | Active | Toxic | Active
